Experimental data from ChEMBL document CHEMBL3414486, “Synthesis of heterocycle-modified betulinic acid derivatives as antitumor agents” (Eur J Med Chem, 2015).

Key:
[1] = Cytotoxicity against human HCT116 cells assessed as growth inhibition after 96 hrs by SRB assay; format: functional, cell-based; conditions: HCT-116, 96 h
In short: (§1)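 SRB viability assay. Cells are seeded for 24 h, then exposed for 96 h to a concentration series from 20 mM DMSO stocks, with a DMSO control. Cells are fixed in 50% TCA (2 h, 4 °C), stained with 0.4% SRB for 10 min and washed with 1% acetic acid. Bound dye is dissolved in 10 mM Tris base and read at 515 nm. IC50 is averaged from at least 3 independent experiments. SI is IC50 in HAF divided by IC50 in the cancer line.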

HT-29 [2] = experiment: Cytotoxicity against human HT-29 cells assessed as growth inhibition after 96 hrs by SRB assay; format: functional, cell-based; conditions: HT-29, 96 h; in short: as §1
[3] = Cytotoxicity against human PC3 cells assessed as growth inhibition after 96 hrs by SRB assay; format: functional, cell-based; conditions: PC-3, 96 h; in short: as §1
DU-145 [4] = experiment: Cytotoxicity against human DU145 cells assessed as growth inhibition after 96 hrs by SRB assay; format: functional, cell-based; conditions: DU-145, 96 h; in short: as §1
MDA-MB-231 = experiment: Cytotoxicity against human MDA-MB-231 cells assessed as growth inhibition after 96 hrs by SRB assay; format: functional, cell-based; conditions: MDA-MB-231, 96 h; in short: as §1
4T1 [5] = experiment: Cytotoxicity against mouse 4T1 cells assessed as growth inhibition after 96 hrs by SRB assay; format: functional, cell-based; conditions: 4T1, 96 h; in short: as §1
T47D [6] = experiment: Cytotoxicity against human T47D cells assessed as growth inhibition after 96 hrs by SRB assay; format: functional, cell-based; in short: as §1
MCF7 [7] = experiment: Cytotoxicity against human MCF7 cells assessed as growth inhibition after 96 hrs by SRB assay; format: functional, cell-based; conditions: MCF7, 96 h; in short: as §1
[8] = Cytotoxicity against human MCF7/ADR cells assessed as growth inhibition after 96 hrs by SRB assay; format: functional, cell-based; conditions: NCI/ADR-RES; in short: as §1
[9] = Cytotoxicity against HAF assessed as growth inhibition after 96 hrs by SRB assay; conditions: Homo sapiens; in short: as §1
NCI/ADR-RES = experiment: Selectivity index, ratio of IC50 for HAF to IC50 for human MCF7/ADR cells; in short: as §1
HT-29 [10] = experiment: Selectivity index, ratio of IC50 for HAF to IC50 for human HT-29 cells; in short: as §1
PC-3 = experiment: Selectivity index, ratio of IC50 for HAF to IC50 for human PC3 cells; in short: as §1
DU-145 [11] = experiment: Selectivity index, ratio of IC50 for HAF to IC50 for human DU145 cells; in short: as §1
[12] = Selectivity index, ratio of IC50 for HAF to IC50 for human MDA-MB-231 cells; in short: as §1
4T1 [13] = experiment: Selectivity index, ratio of IC50 for HAF to IC50 for mouse 4T1 cells; in short: as §1
T47D [14] = experiment: Selectivity index, ratio of IC50 for HAF to IC50 for human T47D cells; in short: as §1
MCF7 [15] = experiment: Selectivity index, ratio of IC50 for HAF to IC50 for human MCF7 cells; in short: as §1
HCT-116 = experiment: Selectivity index, ratio of IC50 for HAF to IC50 for human HCT116 cells; in short: as §1

Structure (SMILES)	IC50 [1]	IC50 (HT-29 [2])	IC50 [3]	IC50 (DU-145 [4])	IC50 (MDA-MB-231)	IC50 (4T1 [5])	IC50 (T47D [6])	IC50 (MCF7 [7])	IC50 [8]	IC50 [9]	Ratio IC50 (NCI/ADR-RES)	Ratio IC50 (HT-29 [10])	Ratio IC50 (PC-3)	Ratio IC50 (DU-145 [11])	Ratio IC50 [12]	Ratio IC50 (4T1 [13])	Ratio IC50 (T47D [14])	Ratio IC50 (MCF7 [15])	Ratio IC50 (HCT-116)
C=C(C)[C@@H]1CC[C@]2(C(=O)O)CC[C@]3(C)[C@H](CC[C@@H]4[C@@]5(C)CC[C@H](NC(=O)c6cccnc6Cl)C(C)(C)[C@@H]5CC[C@]43C)[C@@H]12	> 25 µM	> 25 µM	> 25 µM	> 25 µM	> 25 µM	16.1 µM	17.7 µM	> 25 µM											
C=C(C)[C@@H]1CC[C@]2(C(=O)O)CC[C@]3(C)[C@H](CC[C@@H]4[C@@]5(C)CC[C@H](NC(=O)c6cnccn6)C(C)(C)[C@@H]5CC[C@]43C)[C@@H]12	> 25 µM	> 25 µM	> 25 µM	> 25 µM	> 25 µM	> 25 µM	> 25 µM	> 25 µM											
C=C(C)[C@@H]1CC[C@]2(C(=O)O)CC[C@]3(C)[C@H](CC[C@@H]4[C@@]5(C)CC[C@H](NC(=O)C6CCCCN6)C(C)(C)[C@@H]5CC[C@]43C)[C@@H]12 (some centres not stated)	11.4 µM	20.1 µM	> 25 µM	7.31 µM	10.6 µM	7.87 µM	6.49 µM	4.81 µM											
C=C(C)[C@@H]1CC[C@]2(C(=O)O)CC[C@]3(C)[C@H](CC[C@@H]4[C@@]5(C)CC[C@H](NC(=O)CCC6CCNCC6)C(C)(C)[C@@H]5CC[C@]43C)[C@@H]12	6.86 µM	2.39 µM	3.42 µM	4.39 µM	3.27 µM	2.99 µM	2.59 µM	2.9 µM	4420 nM	6.89 µM	1.6	2.9	2	1.6	2.1	2.3	2.7	2.4	1
C=C(C)[C@@H]1CC[C@]2(C(=O)O)CC[C@]3(C)[C@H](CC[C@@H]4[C@@]5(C)CC[C@H](NC(=O)c6cnc(C)cn6)C(C)(C)[C@@H]5CC[C@]43C)[C@@H]12	> 25 µM	> 25 µM	> 25 µM	> 25 µM	> 25 µM	> 25 µM	> 25 µM	> 25 µM											
C=C(C)[C@@H]1CC[C@]2(C(=O)O)CC[C@]3(C)[C@H](CC[C@@H]4[C@@]5(C)CC[C@H](NC(=O)C6CCCNC6)C(C)(C)[C@@H]5CC[C@]43C)[C@@H]12 (some centres not stated)	1.28 µM	1.19 µM	1.3 µM	3.16 µM	1.94 µM	2.18 µM	2.24 µM	0.94 µM	390 nM	3.18 µM	8.2	2.7	2.4	1	1.6	1.5	1.4	3.4	2.5
C=C(C)[C@@H]1CC[C@]2(C(=O)O)CC[C@]3(C)[C@H](CC[C@@H]4[C@@]5(C)CC[C@H](NC(=O)c6ccncc6)C(C)(C)[C@@H]5CC[C@]43C)[C@@H]12	> 25 µM	> 25 µM	> 25 µM	> 25 µM	> 25 µM	> 25 µM	> 25 µM	> 25 µM											
C=C(C)[C@@H]1CC[C@]2(C(=O)O)CC[C@]3(C)[C@H](CC[C@@H]4[C@@]5(C)CC[C@H](NC(=O)c6cccnc6)C(C)(C)[C@@H]5CC[C@]43C)[C@@H]12	> 25 µM	> 25 µM	> 25 µM	> 25 µM	> 25 µM	> 25 µM	> 25 µM	> 25 µM											
C=C(C)[C@@H]1CC[C@]2(C(=O)O)CC[C@]3(C)[C@H](CC[C@@H]4[C@@]5(C)CC[C@H](OC(=O)C6CCCNC6)C(C)(C)[C@@H]5CC[C@]43C)[C@@H]12 (some centres not stated)	4.6 µM	4.89 µM	8.09 µM	11.3 µM	4.97 µM	7.65 µM	9.73 µM	4.42 µM	1600 nM	5.42 µM	3.4	1.1	0.7	0.5	1.1	0.7	0.6	1.2	1.2
C=C(C)[C@@H]1CC[C@]2(C(=O)O)CC[C@]3(C)[C@H](CC[C@@H]4[C@@]5(C)CC[C@H](NC(=O)CC6CCNCC6)C(C)(C)[C@@H]5CC[C@]43C)[C@@H]12	2.67 µM	2.46 µM	2.55 µM	3.72 µM	3.17 µM	5.15 µM	2.37 µM	3.43 µM	3000 nM	9.21 µM	3.1	3.7	3.6	2.5	2.9	1.8	3.9	2.7	3.4
C=C(C)[C@@H]1CC[C@]2(C(=O)O)CC[C@]3(C)[C@H](CC[C@@H]4[C@@]5(C)CC[C@H](OC(=O)C6CCNCC6)C(C)(C)[C@@H]5CC[C@]43C)[C@@H]12	1.4 µM	1.32 µM	2.18 µM	2.69 µM	1.6 µM	3.74 µM	3.05 µM	2.41 µM	590 nM	5.7 µM	9.7	4.3	2.6	2.1	3.6	1.5	1.9	2.4	4.1
C=C(C)[C@@H]1CC[C@]2(C(=O)O)CC[C@]3(C)[C@H](CC[C@@H]4[C@@]5(C)CC[C@H](NC(=O)CCCC6CCNCC6)C(C)(C)[C@@H]5CC[C@]43C)[C@@H]12	5.61 µM	4.38 µM	5.23 µM	7.7 µM	3.44 µM	6.01 µM	5.26 µM	6.49 µM	930 nM	9.15 µM	9.8	2.1	1.7	1.2	2.7	1.5	1.7	1.4	1.6
C=C(C)[C@@H]1CC[C@]2(C(=O)O)CC[C@]3(C)[C@H](CC[C@@H]4[C@@]5(C)CC[C@H](NC(=O)C6CCCN6)C(C)(C)[C@@H]5CC[C@]43C)[C@@H]12 (some centres not stated)	17.5 µM	18.8 µM	20.3 µM	11 µM	12.8 µM	8.03 µM	11 µM	15.2 µM											
COc1cccc2c1C(=O)c1c(O)c3c(c(O)c1C2=O)C[C@@](O)(C(=O)CO)C[C@@H]3O[C@H]1C[C@H](N)[C@H](O)[C@H](C)O1 [DOXORUBICIN]									9260 nM	0.016 µM									
